Test results as given in ChEMBL document CHEMBL1275272, “Synthesis, characterization and antimicrobial activity of some disubstituted 1,3,4-oxadiazoles carrying 2-(aryloxymethyl)phenyl moiety” (2010).
≈ marks a conversion by molar mass, not a printed value.

Legend:
Type in all cases: functional
Staphylococcus aureus = assay: Antibacterial activity against Staphylococcus aureus after 16 to 18 hrs by serial dilution method; conditions: for MIC: Staphylococcus aureus
Procedure, shortened: (§1)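 The test compound was dissolved in DMF and serially diluted. A standard drop of the prepared microbial culture was added to each dilution, and tubes were incubated at 37 °C for 16–18 h. MIC was taken as the highest dilution that stayed clear with no visible turbidity.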

Escherichia coli = assay: Antibacterial activity against Escherichia coli after 16 to 18 hrs by serial dilution method; conditions: for MIC: Escherichia coli; procedure, shortened: as §1
Pseudomonas aeruginosa = assay: Antibacterial activity against Pseudomonas aeruginosa after 16 to 18 hrs by serial dilution method; conditions: for MIC: Pseudomonas aeruginosa; procedure, shortened: as §1
Klebsiella pneumoniae = assay: Antibacterial activity against Klebsiella pneumoniae after 16 to 18 hrs by serial dilution method; conditions: for MIC: Klebsiella pneumoniae
Talaromyces marneffei = assay: Antifungal activity against Penicillium marneffei after 16 to 18 hrs by serial dilution method; conditions: for MIC: Talaromyces marneffei; procedure, shortened: as §1
[1] = test system: Trichophyton mentagrophytes; assay: Antifungal activity against Trichophyton mentagrophytes after 16 to 18 hrs by serial dilution method; conditions: for MIC: Trichophyton mentagrophytes
Aspergillus flavus = assay: Antifungal activity against Aspergillus flavus after 16 to 18 hrs by serial dilution method; conditions: for MIC: Aspergillus flavus; procedure, shortened: as §1
Aspergillus fumigatus = assay: Antifungal activity against Aspergillus fumigatus after 16 to 18 hrs by serial dilution method; conditions: for MIC: Aspergillus fumigatus

SMILES	MIC (Staphylococcus aureus)	MIC (Escherichia coli)	MIC (Pseudomonas aeruginosa)	MIC (Klebsiella pneumoniae)	MIC (Talaromyces marneffei)	MIC [1]	MIC (Aspergillus flavus)	MIC (Aspergillus fumigatus)	inhibition zone (IZ) (Staphylococcus aureus)	inhibition zone (IZ) (Escherichia coli)	inhibition zone (IZ) (Pseudomonas aeruginosa)	inhibition zone (IZ) (Klebsiella pneumoniae)	inhibition zone (IZ) (Talaromyces marneffei)	inhibition zone (IZ) [1]	inhibition zone (IZ) (Aspergillus flavus)	inhibition zone (IZ) (Aspergillus fumigatus)
Cc1ccc(OCc2ccccc2-c2nnc(SCc3ccccc3)o2)cc1	25 µg/mL (≈ 64.4 µM)	25 µg/mL (≈ 64.4 µM)	25 µg/mL (≈ 64.4 µM)	25 µg/mL (≈ 64.4 µM)	25 µg/mL (≈ 64.4 µM)	25 µg/mL (≈ 64.4 µM)	25 µg/mL (≈ 64.4 µM)	25 µg/mL (≈ 64.4 µM)	<10 mm	<10 mm	<10 mm	<10 mm	<10 mm	<10 mm	<10 mm	<10 mm
Cc1ccccc1OCc1ccccc1-c1nnc(SCc2ccc(Cl)cc2Cl)o1	6.25 µg/mL (≈ 13.7 µM)	12.5 µg/mL (≈ 27.3 µM)	6.25 µg/mL (≈ 13.7 µM)	6.25 µg/mL (≈ 13.7 µM)	6.25 µg/mL (≈ 13.7 µM)	12.5 µg/mL (≈ 27.3 µM)	6.25 µg/mL (≈ 13.7 µM)	6.25 µg/mL (≈ 13.7 µM)	16 mm	11 mm	16 mm	16 mm	16 mm	11 mm	16 mm	16 mm
Cc1cccc(OCc2ccccc2-c2nnc(SCc3ccc(Cl)cc3Cl)o2)c1	6.25 µg/mL (≈ 13.7 µM)	6.25 µg/mL (≈ 13.7 µM)	6.25 µg/mL (≈ 13.7 µM)	6.25 µg/mL (≈ 13.7 µM)	6.25 µg/mL (≈ 13.7 µM)	12.5 µg/mL (≈ 27.3 µM)	12.5 µg/mL (≈ 27.3 µM)	6.25 µg/mL (≈ 13.7 µM)	16 mm	16 mm	16 mm	16 mm	16 mm	11 mm	11 mm	16 mm
Cc1ccc(OCc2ccccc2-c2nnc(SCc3ccc(Cl)cc3Cl)o2)cc1	6.25 µg/mL (≈ 13.7 µM)	6.25 µg/mL (≈ 13.7 µM)	6.25 µg/mL (≈ 13.7 µM)	6.25 µg/mL (≈ 13.7 µM)	6.25 µg/mL (≈ 13.7 µM)	6.25 µg/mL (≈ 13.7 µM)	6.25 µg/mL (≈ 13.7 µM)	6.25 µg/mL (≈ 13.7 µM)	16 mm	16 mm	16 mm	16 mm	16 mm	16 mm	16 mm	16 mm
Clc1ccc(OCc2ccccc2-c2nnc(SCc3ccc(Cl)cc3Cl)o2)cc1	6.25 µg/mL (≈ 13.1 µM)	6.25 µg/mL (≈ 13.1 µM)	6.25 µg/mL (≈ 13.1 µM)	6.25 µg/mL (≈ 13.1 µM)	6.25 µg/mL (≈ 13.1 µM)	6.25 µg/mL (≈ 13.1 µM)	6.25 µg/mL (≈ 13.1 µM)	6.25 µg/mL (≈ 13.1 µM)	16 mm	16 mm	16 mm	16 mm	16 mm	16 mm	16 mm	16 mm
Cc1ccccc1OCc1ccccc1-c1nnc(SCc2ccc(Cl)cc2)o1	12.5 µg/mL (≈ 29.6 µM)	12.5 µg/mL (≈ 29.6 µM)	12.5 µg/mL (≈ 29.6 µM)	12.5 µg/mL (≈ 29.6 µM)	12.5 µg/mL (≈ 29.6 µM)	12.5 µg/mL (≈ 29.6 µM)	12.5 µg/mL (≈ 29.6 µM)	12.5 µg/mL (≈ 29.6 µM)	11 mm	11 mm	11 mm	11 mm	11 mm	11 mm	11 mm	11 mm
Clc1ccc(CSc2nnc(-c3ccccc3COc3ccc(Cl)cc3)o2)cc1	12.5 µg/mL (≈ 28.2 µM)	12.5 µg/mL (≈ 28.2 µM)	12.5 µg/mL (≈ 28.2 µM)	12.5 µg/mL (≈ 28.2 µM)	12.5 µg/mL (≈ 28.2 µM)	12.5 µg/mL (≈ 28.2 µM)	12.5 µg/mL (≈ 28.2 µM)	12.5 µg/mL (≈ 28.2 µM)	11 mm	11 mm	11 mm	11 mm	11 mm	11 mm	11 mm	11 mm
Cc1cccc(CSc2nnc(-c3ccccc3COc3ccccc3C)o2)c1	12.5 µg/mL (≈ 31.1 µM)	12.5 µg/mL (≈ 31.1 µM)	12.5 µg/mL (≈ 31.1 µM)	12.5 µg/mL (≈ 31.1 µM)	12.5 µg/mL (≈ 31.1 µM)	12.5 µg/mL (≈ 31.1 µM)	12.5 µg/mL (≈ 31.1 µM)	6.25 µg/mL (≈ 15.5 µM)	11 mm	11 mm	11 mm	11 mm	11 mm	11 mm	11 mm	16 mm
Cc1ccccc1OCc1ccccc1-c1nnc(-c2cccnc2Cl)o1	12.5 µg/mL (≈ 33.1 µM)	12.5 µg/mL (≈ 33.1 µM)	12.5 µg/mL (≈ 33.1 µM)	12.5 µg/mL (≈ 33.1 µM)					11 mm	11 mm	11 mm	11 mm				
Cc1cccc(OCc2ccccc2-c2nnc(-c3cccnc3Cl)o2)c1	12.5 µg/mL (≈ 33.1 µM)	12.5 µg/mL (≈ 33.1 µM)	12.5 µg/mL (≈ 33.1 µM)	12.5 µg/mL (≈ 33.1 µM)					11 mm	11 mm	11 mm	11 mm				
Cc1ccc(OCc2ccccc2-c2nnc(-c3cccnc3Cl)o2)cc1	12.5 µg/mL (≈ 33.1 µM)	12.5 µg/mL (≈ 33.1 µM)	12.5 µg/mL (≈ 33.1 µM)	12.5 µg/mL (≈ 33.1 µM)					11 mm	11 mm	11 mm	11 mm				
Clc1ccc(OCc2ccccc2-c2nnc(-c3cccnc3Cl)o2)cc1	12.5 µg/mL (≈ 31.4 µM)	12.5 µg/mL (≈ 31.4 µM)	12.5 µg/mL (≈ 31.4 µM)	12.5 µg/mL (≈ 31.4 µM)					11 mm	11 mm	11 mm	11 mm				
Cc1cc(C2CCCCC2)n(O)c(=O)c1.NCCO [CICLOPIROX OLAMINE]					6.25 µg/mL	3.12 µg/mL	3.12 µg/mL	6.25 µg/mL					20 mm	27 mm	25 mm	25 mm
O=C(O)c1cn(C2CC2)c2cc(N3CCNCC3)c(F)cc2c1=O [CIPROFLOXACIN]				1.56 µg/mL (≈ 4.71 µM)					30 mm		25 mm	22 mm				

Continued, in another order:

MIC (Staphylococcus aureus)	MIC (Escherichia coli)	MIC (Pseudomonas aeruginosa)	MIC (Klebsiella pneumoniae)	MIC (Talaromyces marneffei)	MIC [1]	MIC (Aspergillus flavus)	MIC (Aspergillus fumigatus)	SMILES	inhibition zone (IZ) (Staphylococcus aureus)	inhibition zone (IZ) (Escherichia coli)	inhibition zone (IZ) (Pseudomonas aeruginosa)	inhibition zone (IZ) (Klebsiella pneumoniae)	inhibition zone (IZ) (Talaromyces marneffei)	inhibition zone (IZ) [1]	inhibition zone (IZ) (Aspergillus flavus)	inhibition zone (IZ) (Aspergillus fumigatus)
25 µg/mL (≈ 61.1 µM)	25 µg/mL (≈ 61.1 µM)	25 µg/mL (≈ 61.1 µM)	25 µg/mL (≈ 61.1 µM)	25 µg/mL (≈ 61.1 µM)	25 µg/mL (≈ 61.1 µM)	25 µg/mL (≈ 61.1 µM)	25 µg/mL (≈ 61.1 µM)	Clc1ccc(OCc2ccccc2-c2nnc(SCc3ccccc3)o2)cc1	<10 mm	<10 mm	<10 mm	<10 mm	<10 mm	<10 mm	<10 mm	<10 mm
12.5 µg/mL (≈ 29.6 µM)	12.5 µg/mL (≈ 29.6 µM)	12.5 µg/mL (≈ 29.6 µM)	12.5 µg/mL (≈ 29.6 µM)	12.5 µg/mL (≈ 29.6 µM)	12.5 µg/mL (≈ 29.6 µM)	12.5 µg/mL (≈ 29.6 µM)	12.5 µg/mL (≈ 29.6 µM)	Cc1cccc(OCc2ccccc2-c2nnc(SCc3ccc(Cl)cc3)o2)c1	11 mm	11 mm	11 mm	11 mm	11 mm	11 mm	11 mm	11 mm
12.5 µg/mL (≈ 29.6 µM)	12.5 µg/mL (≈ 29.6 µM)	12.5 µg/mL (≈ 29.6 µM)	12.5 µg/mL (≈ 29.6 µM)	12.5 µg/mL (≈ 29.6 µM)	12.5 µg/mL (≈ 29.6 µM)	12.5 µg/mL (≈ 29.6 µM)	12.5 µg/mL (≈ 29.6 µM)	Cc1ccc(OCc2ccccc2-c2nnc(SCc3ccc(Cl)cc3)o2)cc1	11 mm	11 mm	11 mm	11 mm	11 mm	11 mm	11 mm	11 mm
12.5 µg/mL (≈ 31.1 µM)	12.5 µg/mL (≈ 31.1 µM)	12.5 µg/mL (≈ 31.1 µM)	12.5 µg/mL (≈ 31.1 µM)	12.5 µg/mL (≈ 31.1 µM)	12.5 µg/mL (≈ 31.1 µM)	12.5 µg/mL (≈ 31.1 µM)	6.25 µg/mL (≈ 15.5 µM)	Cc1cccc(CSc2nnc(-c3ccccc3COc3cccc(C)c3)o2)c1	11 mm	11 mm	11 mm	11 mm	11 mm	11 mm	11 mm	16 mm
12.5 µg/mL (≈ 31.1 µM)	12.5 µg/mL (≈ 31.1 µM)	12.5 µg/mL (≈ 31.1 µM)	12.5 µg/mL (≈ 31.1 µM)	12.5 µg/mL (≈ 31.1 µM)	12.5 µg/mL (≈ 31.1 µM)	12.5 µg/mL (≈ 31.1 µM)	12.5 µg/mL (≈ 31.1 µM)	Cc1ccc(OCc2ccccc2-c2nnc(SCc3cccc(C)c3)o2)cc1	11 mm	11 mm	11 mm	11 mm	11 mm	11 mm	11 mm	11 mm
12.5 µg/mL (≈ 29.6 µM)	12.5 µg/mL (≈ 29.6 µM)	12.5 µg/mL (≈ 29.6 µM)	12.5 µg/mL (≈ 29.6 µM)	12.5 µg/mL (≈ 29.6 µM)	12.5 µg/mL (≈ 29.6 µM)	12.5 µg/mL (≈ 29.6 µM)	12.5 µg/mL (≈ 29.6 µM)	Cc1cccc(CSc2nnc(-c3ccccc3COc3ccc(Cl)cc3)o2)c1	11 mm	11 mm	11 mm	11 mm	11 mm	11 mm	11 mm	11 mm
